Test results from ChEMBL document CHEMBL1821721, “Probing the difference between BH3 groove of Mcl-1 and Bcl-2 protein: Implications for dual inhibitors design” (Eur J Med Chem, 2011).

Columns and labels:
[1] = target: Induced myeloid leukemia cell differentiation protein Mcl-1 (Homo sapiens, UniProt Q07820); experiment: Displacement of FAM-Bid peptide from human Mcl-1 after 30 mins by competitive fluorescence polarization assay
Outline: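 Serial compound dilutions added with 0.01% Triton X-100; polarization read after 30 min. Controls were protein plus peptide, and peptide alone. Ki calculated with an FP-specific competitive binding equation.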

[2] = target: Apoptosis regulator Bcl-2 (Homo sapiens, UniProt P10415); experiment: Displacement of FAM-Bid peptide from human recombinant Bcl2 after 30 mins by competitive fluorescence polarization assay
Outline: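 Bcl-2 (40 nM) preincubated with 10 nM FAM-Bid peptide (Kd 8 nM) in 100 mM potassium phosphate pH 7.5, bovine gamma globulin, 0.02% sodium azide. Serial compound dilutions added in 0.01% Triton X-100; polarization read after 30 min. Controls were protein plus peptide, and peptide alone. Ki derived from an equation developed for FP assays.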

[3] = tested on: K562; experiment: Cytotoxicity in human K562 cells overexpressing Mcl-1 after 48 hrs by MTT assay; assay type: functional, cell-based; conditions: K562, 48 h
[4] = tested on: HL-60; experiment: Cytotoxicity in human HL60 cells overexpressing Bcl-2 after 48 hrs by MTT assay; assay type: functional, cell-based; conditions: HL-60, 48 h
[5] = tested on: MCF7; experiment: Cytotoxicity in human MCF7 cells overexpressing Mcl-1after 48 hrs by MTT assay; assay type: functional, cell-based; conditions: MCF7, 48 h

Chain of Apoptosis regulator Bcl-2 (P10415 whole entry): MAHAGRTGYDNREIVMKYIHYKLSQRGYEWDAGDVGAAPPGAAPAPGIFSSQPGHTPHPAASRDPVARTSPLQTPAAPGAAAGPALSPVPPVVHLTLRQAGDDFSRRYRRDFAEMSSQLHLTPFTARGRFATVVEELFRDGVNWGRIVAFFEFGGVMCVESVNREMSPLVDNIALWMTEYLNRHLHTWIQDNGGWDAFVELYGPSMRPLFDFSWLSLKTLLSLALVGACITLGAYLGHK
Chain of Induced myeloid leukemia cell differentiation protein Mcl-1 (Q07820 whole entry): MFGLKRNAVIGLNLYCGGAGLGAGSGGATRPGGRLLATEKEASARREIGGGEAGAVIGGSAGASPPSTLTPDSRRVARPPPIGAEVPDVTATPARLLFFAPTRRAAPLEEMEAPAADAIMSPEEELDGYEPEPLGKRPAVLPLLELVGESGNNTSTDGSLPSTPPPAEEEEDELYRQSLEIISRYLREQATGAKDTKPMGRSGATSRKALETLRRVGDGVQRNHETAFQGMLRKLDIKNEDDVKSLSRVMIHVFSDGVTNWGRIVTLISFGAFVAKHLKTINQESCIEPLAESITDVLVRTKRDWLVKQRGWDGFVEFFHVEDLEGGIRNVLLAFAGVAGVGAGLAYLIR

SMILES	Ki [1]	Ki [2]	IC50 [3]	IC50 [4]	IC50 [5]
Cc1cccc(Oc2ccc3c4c(cccc24)C2=NC(=O)C(C#N)=C23)c1	445 nM	6030 nM			
Cc1ccccc1Oc1ccc2c3c(cccc13)C1=NC(=O)C(C#N)=C12	213 nM	1430 nM			
Cc1ccc(Oc2ccc3c4c(cccc24)C2=NC(=O)C(C#N)=C23)cc1	174 nM	445 nM			
CCC(C)c1ccc(Oc2ccc3c4c(cccc24)C2=NC(=O)C(C#N)=C23)cc1 (stereo not drawn)			50 nM	40 nM	20 nM
COc1ccc(Oc2ccc3c4c(cccc24)C2=NC(=O)C(C#N)=C23)cc1	122 nM	304 nM	4700 nM	1900 nM	5100 nM
CC(C)c1ccc(Oc2ccc3c4c(cccc24)C2=NC(=O)C(C#N)=C23)cc1		232 nM			
COc1ccccc1Oc1ccc2c3c(cccc13)C1=NC(=O)C(C#N)=C12	149 nM	886 nM			
N#CC1=C2C(=NC1=O)c1cccc3c(Oc4ccc(-c5ccccc5)cc4)ccc2c13		308 nM			
COc1cccc(Oc2ccc3c4c(cccc24)C2=NC(=O)C(C#N)=C23)c1	375 nM	16600 nM	8300 nM	> 50000 nM	6400 nM
